These results are taken from ChEMBL document CHEMBL1250425, “New antimalarials with a triterpenic scaffold from Momordica balsamina” (Bioorg Med Chem, 2010).

SMILES strings stand for the structures.

Data set [1] can be described thus: Selectivity index, ratio of IC50 for human MCF7 cells to IC50 for chloroquine-sensitive Plasmodium falciparum 3D7. In kind it is toxicity, cell-based. The settings on record: read-out: Selectivity Index.
The test system of data set [2] is Plasmodium falciparum. Nature of the data set: Antimalarial activity against chloroquine-resistant Plasmodium falciparum Dd2 infected in erythrocytes after 48 hrs by SYBR Green 1-based fluorescence assay. In kind it is functional, organism-based. The settings on record: Dd2, 48 h. A digest of the protocol: (§1)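 Parasites grown in fresh erythrocytes in RPMI 1640 with 25 mM HEPES, 6.8 mM hypoxanthine, 10% AlbuMAX II, 37 °C under 5% O2/3–5% CO2/N2. Compounds from DMSO stocks tested at 0.156–100 µg/mL in duplicate, with 1% parasitaemia ring stages at 2% haematocrit, 48 h at 37 °C. SYBR Green I lysis buffer added, 1 h dark at room temperature, fluorescence read at 485/535 nm, IC50 by nonlinear fit.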

The test system of data set [3] is Plasmodium falciparum. Nature of the data set: Antimalarial activity against chloroquine-sensitive Plasmodium falciparum 3D7 infected in erythrocytes after 48 hrs by SYBR Green 1-based fluorescence assay. In kind it is functional, organism-based. The settings on record: 3D7, 48 h. A digest of the protocol: as §1
Data set [4] in a line: Selectivity index, ratio of IC50 for human MCF7 cells to IC50 for chloroquine-resistant Plasmodium falciparum Dd2. In kind it is toxicity, cell-based. The note with it: read-out: Selectivity Index.
The test system of a further data set is MCF7. Nature of the data set: Cytotoxicity against human MCF7 cells after 24 hrs by MTT assay. In kind it is cell-based. The note with it: MCF7, 24 h. In short, it runs like this: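 MCF-7 grown in RPMI 1640 with 10% heat-inactivated horse serum, 2 mM L-glutamine, antibiotics; 5% CO2, 37 °C. 2 × 10^4 cells/well added to serially diluted compound, 24 h at 37 °C; MTT (5 mg/mL stock) 4 h, then 10% SDS overnight; OD 550 nm (ref 630 nm). Growth inhibition vs cell and medium controls; IC50 as mean ± SD of three experiments.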
A general note: Tetrazolium assays rely on reduction of a dye to a coloured formazan, in cell work by metabolically active cells.

For `C=C(C)[C@@H](O)[C@H](O)C[C@@H](C)[C@H]1CC[C@@]2(C)[C@@H]3[C@@H](O)C=C4[C@@H](CC[C@H](O)[C@]4(C)CO)[C@]3(C)CC[C@]12C` [BALSAMINAPENTAOL A], the figures for the selectivity ratio in data set [1] and in data set [4] were 3.2 and 1.4, respectively. Also, the IC50 (usually the concentration that gives 50% inhibition) with Plasmodium falciparum [2] is 33 µM; in the data set on Plasmodium falciparum [3] it was 14.6 µM.
For `CC(C)=C[C@H](O)C[C@@H](C)[C@H]1CC[C@@]2(C)[C@@H]3C=C[C@@]45OC[C@]3(CC[C@]12C)[C@@H]4CC[C@H](O)C5(C)C` [KARAVILAGENIN E] the same measures were 4.2, 3.7, 8.2 µM and 7.4 µM.
On to `COC(C)(C)/C=C/C[C@@H](C)[C@H]1CC[C@@]2(C)[C@@H]3[C@@H](O)C=C4[C@@H](CC[C@H](O)[C@]4(C)CO)[C@]3(C)CC[C@]12C` [BALSAMINAGENIN B], for which the selectivity ratio in data set [1] and in data set [4] was 1.8 throughout. The IC50 was 19.2 µM in the data set with Plasmodium falciparum [2], 34 µM in the data set on MCF7 and 18.7 µM with Plasmodium falciparum [3].
In the case of `CC(C)=C[C@H](O)C[C@@H](C)[C@H]1CC[C@@]2(C)[C@@H]3C(=O)C=C4[C@@H](CC[C@H](O)C4(C)C)[C@]3(C)CC[C@]12C` [BALSAMINOL E], the selectivity ratio in data set [1] stood at 2.2; in data set [4], 2.3. For the same compound, the IC50 with Plasmodium falciparum [2] was determined as 19.6 µM; with MCF7, 44.2 µM; in the data set with Plasmodium falciparum [3] it was 20.4 µM.
Consider `CO[C@H]1C=C2[C@@H](CC[C@H](O)C2(C)C)[C@]2(C)C[C@@H](O)[C@]3(C)[C@@H]([C@H](C)C/C=C/C(C)(C)O)CC[C@@]3(C)[C@H]12`, for which the selectivity ratio is 3.1 in data set [1] and 2 in data set [4]. In addition, the concentration for half-maximal inhibition (IC50) was 28.3 µM in the data set on Plasmodium falciparum [2], 55.4 µM in the data set on MCF7 and 17.7 µM in the data set on Plasmodium falciparum [3].
With `CO[C@H]1C=C2[C@@H](CC[C@H](O)[C@]2(C)CO)[C@]2(C)CC[C@]3(C)[C@@H]([C@H](C)C[C@@H](O)C=C(C)C)CC[C@@]3(C)[C@H]12` [BALSAMINOL B], the values for the selectivity ratio in data set [1] and in data set [4] were 2 and 1.7, respectively. Moreover, the results for the IC50 with Plasmodium falciparum [2], with MCF7 and in the data set with Plasmodium falciparum [3] were 17.9 µM, 31 µM and 15.2 µM, respectively.
For the compound `C[C@H](C/C=C/C(C)(C)O)[C@H]1CC[C@@]2(C)[C@@H]3[C@@H](O)C=C4[C@@H](CC[C@H](O)C4(C)C)[C@]3(C)CC[C@]12C`, the selectivity ratio in data set [1] was determined as 1.5; in data set [4], 0.9. In addition, the IC50 in the data set with Plasmodium falciparum [2] came out at 50.1 µM; in the data set on Plasmodium falciparum [3], 30.6 µM.
Turning to `C[C@H](C/C=C/C(C)(C)O)[C@H]1CC[C@@]2(C)[C@@H]3[C@@H](O)C=C4[C@@H](CC[C@H](O)C4(C)C)[C@]3(C)C[C@@H](O)[C@]12C` [CUCURBALSAMINOL A], the selectivity ratio in data set [1] was > 10.1; in data set [4] it was > 7.6. The IC50 in the data set with Plasmodium falciparum [2] is 17.6 µM; in the data set with MCF7, > 133 µM; in the data set with Plasmodium falciparum [3], 13.2 µM.
For `C[C@H](C/C=C/C(C)(C)O)[C@H]1CC[C@@]2(C)[C@@H]3[C@@H](O)C=C4[C@@H](CC[C@H](O)[C@]4(C)CO)[C@]3(C)CC[C@]12C` [BALSAMINAGENIN A] the same measures were 3.4, 2.4, 27.3 µM, 65.1 µM and 19.1 µM.
In the same order, the values of `CC(=O)C[C@@H](C)[C@H]1CC[C@@]2(C)[C@@H]3C(=O)C=C4[C@@H](CC[C@H](O)[C@]4(C)CO)[C@]3(C)CC[C@]12C` [BALSAMINOL D] are > 5.1, > 2.9, 45.6 µM, > 133 µM and 25.9 µM.
For `COC(C)(C)/C=C/C[C@@H](C)[C@H]1CC[C@@]2(C)[C@@H]3[C@@H](O[C@H]4O[C@@H](CO)[C@H](O)[C@H](O)[C@@H]4O)C=C4[C@@H](CC[C@H](O)C4(C)C)[C@]3(C)CC[C@]12C` [BALSAMINOSIDE A] the same measures were 4.2, 4.7, 4 µM, 19 µM and 4.6 µM.
On to `CC(C)=C[C@H](O)C[C@@H](C)[C@H]1CC[C@@]2(C)[C@@H]3[C@@H](O)C=C4[C@@H](CC[C@H](O)[C@]4(C)CO)[C@]3(C)CC[C@]12C` [BALSAMINOL A], for which the selectivity ratio was 2.3 in data set [1] and 1.7 in data set [4]. The results for the IC50 in the data set on Plasmodium falciparum [2] and in the data set on Plasmodium falciparum [3] were 23.5 µM and 17.1 µM, respectively.
With `CC(C)=CC(=O)C[C@@H](C)[C@H]1CC[C@@]2(C)[C@@H]3C(=O)C=C4[C@@H](CC[C@H](O)[C@]4(C)CO)[C@]3(C)CC[C@]12C` [BALSAMINOL C], the values for the selectivity ratio in data set [1] and in data set [4] were 3.6 and 3.2, respectively. Further, the IC50 in the data set with Plasmodium falciparum [2] turned out to be 22.4 µM; in the data set on MCF7 it was 70.5 µM; with Plasmodium falciparum [3], 19.6 µM.
